ChEMBL document CHEMBL3414445, “Blood-brain barrier permeable anticholinesterase aurones: synthesis, structure-activity relationship, and drug-like properties” (Eur J Med Chem, 2015)

Legend:
[1] = Stability in Sprague-Dawley rat liver microsomes assessed as parent compound remaining at 2 uM measured 10 mins after microsomal reactions termination at pH 7.4 pre-incubated in presence of NADPH regenerating system by LC-MS method; assay type: ADME; settings: read-out: Stability
Summary of the method: (§1)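 Compound added (2 µM final, from DMSO stock), 37 °C; time-0 aliquot and reaction quenched with ice-cold acetonitrile (acetaminophen internal standard) at 10 min, or 30 min for some compounds. Single time-point design; LC-MS (Q-Tof) analysis.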

[2] = Half life in Sprague-Dawley rat liver microsomes at 2 uM at pH 7.4 pre-incubated in presence of NADPH regenerating system measured 10 mins after microsomal reactions termination by LC-MS method; assay type: ADME; summary of the method: as §1
[3] = biological target: Acetylcholinesterase (Electrophorus electricus, UniProt O42275); assay: Inhibition of electric eel AChE incubated for 15 mins using […] substrate by colorimetric Ellman's method
[4] = biological target: Cholinesterase (Equus caballus, UniProt P81908); assay: Inhibition of equine serum butyrylcholine esterase incubated for 15 mins using S-butyrylthiocholine chloride substrate by colorimetric Ellman's method
[5] = in vitro; settings: PAMPA, pH 7.4
[6] = Selectivity index, ratio of IC50 for equine serum butyrylcholine esterase to IC50 for electric eel AChE
[7] = tested on: Liver microsome; assay: Drug metabolism in Sprague-Dawley rat liver microsomes assessed as formation of monohydroxylated metabolite at 2 uM at pH 7.4 pre-incubated in presence of NADPH regenerating system measured after 10 to 30 mins by LC-MS method; assay type: ADME; settings: pH 7.4, 2 µM; summary of the method: as §1
[8] = Half life in Sprague-Dawley rat liver microsomes at 2 uM at pH 7.4 pre-incubated in presence of NADPH regenerating system measured 30 mins after microsomal reactions termination by LC-MS method; assay type: ADME
[9] = Stability in Sprague-Dawley rat liver microsomes assessed as parent compound remaining at 2 uM measured 30 mins after microsomal reactions termination at pH 7.4 pre-incubated in presence of NADPH regenerating system by LC-MS method; assay type: ADME; settings: read-out: Stability
[10] = tested on: Liver microsome; assay: Drug metabolism in Sprague-Dawley rat liver microsomes assessed as formation of desmethylated metabolite at 2 uM at pH 7.4 pre-incubated in presence of NADPH regenerating system measured after 10 to 30 mins by LC-MS method; assay type: ADME; settings: pH 7.4, 2 µM; summary of the method: as §1
[11] = Retention time of the compound by HPLC-UV method; assay type: physicochemical

Acetylcholinesterase, sequence (O42275 whole entry): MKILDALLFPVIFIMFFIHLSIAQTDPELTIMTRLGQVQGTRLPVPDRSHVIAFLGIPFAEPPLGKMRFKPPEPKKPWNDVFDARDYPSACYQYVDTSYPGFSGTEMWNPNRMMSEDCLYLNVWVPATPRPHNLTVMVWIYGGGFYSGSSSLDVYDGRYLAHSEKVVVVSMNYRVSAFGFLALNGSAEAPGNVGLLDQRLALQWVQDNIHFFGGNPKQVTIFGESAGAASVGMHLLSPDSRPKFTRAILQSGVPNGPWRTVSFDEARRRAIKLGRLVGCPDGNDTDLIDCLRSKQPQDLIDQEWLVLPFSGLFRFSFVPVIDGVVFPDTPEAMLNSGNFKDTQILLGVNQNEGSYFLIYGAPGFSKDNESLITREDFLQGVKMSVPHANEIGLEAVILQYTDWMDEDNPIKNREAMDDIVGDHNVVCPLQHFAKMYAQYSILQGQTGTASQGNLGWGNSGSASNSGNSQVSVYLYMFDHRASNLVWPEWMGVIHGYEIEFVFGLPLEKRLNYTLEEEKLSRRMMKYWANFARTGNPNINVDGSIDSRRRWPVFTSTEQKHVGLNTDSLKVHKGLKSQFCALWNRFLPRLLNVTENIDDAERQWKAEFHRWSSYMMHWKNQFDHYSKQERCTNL
Cholinesterase, sequence (P81908 whole entry): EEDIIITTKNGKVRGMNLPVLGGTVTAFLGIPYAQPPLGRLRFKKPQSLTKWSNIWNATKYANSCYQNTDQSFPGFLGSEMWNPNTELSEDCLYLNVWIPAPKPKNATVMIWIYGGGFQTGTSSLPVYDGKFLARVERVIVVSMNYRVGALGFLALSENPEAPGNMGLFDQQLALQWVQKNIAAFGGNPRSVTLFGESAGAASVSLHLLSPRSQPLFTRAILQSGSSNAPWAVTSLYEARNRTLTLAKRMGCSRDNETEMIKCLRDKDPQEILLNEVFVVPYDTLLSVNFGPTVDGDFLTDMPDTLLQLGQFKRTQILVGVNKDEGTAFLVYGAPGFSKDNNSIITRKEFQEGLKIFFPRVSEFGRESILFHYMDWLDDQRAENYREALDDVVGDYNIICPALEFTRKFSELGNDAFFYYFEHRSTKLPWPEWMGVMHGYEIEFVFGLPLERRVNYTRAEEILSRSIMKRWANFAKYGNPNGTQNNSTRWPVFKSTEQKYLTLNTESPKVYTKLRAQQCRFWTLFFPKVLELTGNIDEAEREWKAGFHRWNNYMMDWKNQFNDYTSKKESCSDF

SMILES	IC50 [3]	IC50 [4]	Ratio IC50 [6]	further results
C[C@]12CC[C@H]3[C@@H](CCC4=CC(=O)CC[C@@]43C)[C@@H]1CC[C@@H]2O [TESTOSTERONE]				remaining at 10 min, 2 µM [1]: < 0.001%; half-life at 2 µM [2]: 0.48 min
O=C1/C(=C/c2ccc(OCCN3CCCC3)cc2)Oc2cc(O)ccc21	3.24 µM	> 100 µM		
COc1ccc(/C=C2\Oc3cc(OCCN4CCCCC4)ccc3C2=O)cc1	0.845 µM	6.87 µM	8.13	remaining at 10 min, 2 µM [1]: 53.6%; Papp [5]: 20 ×10⁻⁶ cm/s; Retention_time: 4.5 min; half-life at 2 µM [2]: 11.2 min
COc1cc(/C=C2\Oc3cc(OCCN4CCCCC4)ccc3C2=O)cc(OC)c1OC	0.422 µM	6.15 µM	14.6	Drug metabolism [7]: metabolite_detected; Papp [5]: 21.3 ×10⁻⁶ cm/s; half-life at 2 µM [8]: 43.8 min; Retention_time: 3.7 min; remaining at 0.5 h, 2 µM [9]: 61.9%; Drug metabolism [10]: metabolite_detected
COc1ccc2c(c1)O/C(=C\c1ccc(OCCN(C)C)c(Cl)c1)C2=O	1.33 µM	11.1 µM	8.35	
COc1ccc2c(c1)O/C(=C\c1ccc(OCCCN(C)C)c(Cl)c1)C2=O	1.61 µM	21.6 µM	13.4	
COc1ccc(/C=C2\Oc3cc(OCCN4CCCC4)ccc3C2=O)cc1	1.18 µM	7.19 µM	6.1	
COc1ccc2c(c1)O/C(=C\c1ccc(OCCN3CCCCC3)cc1Cl)C2=O	0.513 µM	11.4 µM	22.2	
COc1ccc2c(c1)O/C(=C\c1ccc(N(C)C)cc1)C2=O	50.3 µM	31.8 µM	0.63	
CCN(CC)c1ccc(/C=C2\Oc3cc(O)ccc3C2=O)cc1	> 100 µM	> 100 µM		
CCN(CC)C(=O)Oc1ccc2c(c1)O/C(=C\c1ccc(N(C)C)cc1)C2=O	> 100 µM	> 100 µM		
CCN(CC)C(=O)Oc1ccc(/C=C2\Oc3cc(OC)ccc3C2=O)cc1	10.9 µM	> 100 µM		
CCN(CC)C(=O)Oc1ccc2c(c1)O/C(=C\c1ccc(OCCN(C)C)cc1)C2=O	5.44 µM	9.69 µM	1.78	
COc1ccc2c(c1)O/C(=C\c1ccc(OCCN3CCCCC3)c(Cl)c1)C2=O	0.16 µM	7.9 µM	49.4	remaining at 10 min, 2 µM [1]: 59.5%; Papp [5]: 12.2 ×10⁻⁶ cm/s; Retention_time: 3.4 min; half-life at 2 µM [2]: 13.4 min
O=C1/C(=C/c2ccc(OCCN3CCCC3)cc2Cl)Oc2cc(O)ccc21	0.878 µM	8.68 µM	9.89	
O=C1/C(=C/c2ccc(OCCN3CCCCC3)cc2)Oc2cc(O)ccc21	2.23 µM	> 100 µM		Papp [5]: 10 ×10⁻⁶ cm/s; Retention_time: 3.6 min
CCN(CC)C(=O)Oc1ccc2c(c1)O/C(=C\c1ccc(OC)cc1)C2=O	> 100 µM	12.7 µM		
O=C1/C(=C/c2ccc(OCCN3CCCC3)c(Cl)c2)Oc2cc(O)ccc21	0.289 µM	9.92 µM	34.3	
COc1cc(/C=C2\Oc3cc(OCCN4CCCC4)ccc3C2=O)cc(OC)c1OC	0.643 µM	11.7 µM	18.2	
COc1ccc2c(c1)O/C(=C\c1ccc(OCCN(C)C)cc1Cl)C2=O	12.4 µM	23.9 µM	1.93	
COc1ccc2c(c1)O/C(=C\c1ccc(OCCCN(C)C)cc1)C2=O	2.44 µM	30.4 µM	12.5	
O=C1/C(=C/c2ccncc2)Oc2cc(O)ccc21	> 100 µM	> 100 µM		
COc1cc(/C=C2\Oc3cc(OCCCN(C)C)ccc3C2=O)cc(OC)c1OC	9.88 µM	> 100 µM		

SMILES	IC50 [3]	IC50 [4]	Ratio IC50 [6]	further results
COc1cc2c(cc1OC)C(=O)C(CC1CCN(Cc3ccccc3)CC1)C2 (stereo not given) [DONEPEZIL]				half-life at 2 µM [8]: 76.5 min; remaining at 0.5 h, 2 µM [9]: 76.2%
COc1ccc(/C=C2\Oc3cc(OCCCN(C)C)ccc3C2=O)cc1	15.7 µM	31.2 µM	1.99	
COc1ccc(/C=C2\Oc3cc(OCCN(C)C)ccc3C2=O)cc1	12 µM	25.3 µM	2.1	
COc1ccc2c(c1)O/C(=C\c1ccc(OCCN(C)C)cc1)C2=O	1.97 µM	25.9 µM	13.1	
COc1ccc2c(c1)O/C(=C\c1ccc(O)cc1)C2=O	> 100 µM	> 100 µM		
CCN(CC)C(=O)Oc1ccc2c(c1)O/C(=C\c1ccc(OCCN3CCCC3)cc1)C2=O	0.779 µM	7.4 µM	9.5	
CN(C)CCCOc1ccc(/C=C2\Oc3cc(O)ccc3C2=O)cc1	7.9 µM	> 100 µM		
CN(C)c1ccc(/C=C2\Oc3cc(O)ccc3C2=O)cc1	> 100 µM	> 100 µM		
Cn1c(=O)c2[nH]cnc2n(C)c1=O.O [THEOPHYLLINE]				Retention_time [11]: 3.4 min
COc1ccc(/C=C2\Oc3cc(O)ccc3C2=O)cc1	> 100 µM	> 100 µM		
COc1ccc2c(c1)O/C(=C\c1ccc(OCCN3CCCC3)cc1)C2=O	0.545 µM	10.2 µM	18.7	Drug metabolism [7]: metabolite_detected; remaining at 10 min, 2 µM [1]: 25.3%; Papp [5]: 24.7 ×10⁻⁶ cm/s; Retention_time: 3.6 min; half-life at 2 µM [2]: 5.1 min
CCN(CC)c1ccc(/C=C2\Oc3cc(OC)ccc3C2=O)cc1	> 100 µM	> 100 µM		
CCN(CC)C(=O)Oc1ccc2c(c1)O/C(=C\c1ccc(N(CC)CC)cc1)C2=O	> 100 µM	> 100 µM		
COc1ccc2c(c1)O/C(=C\c1ccncc1)C2=O	> 100 µM	> 100 µM		
CCN(CC)C(=O)Oc1ccc2c(c1)O/C(=C\c1ccc(OCCCN(C)C)cc1)C2=O	3.29 µM	6.1 µM	1.85	
COc1ccc(/C=C2\Oc3cc(OC)ccc3C2=O)cc1	> 100 µM	> 100 µM		remaining at 10 min, 2 µM [1]: 41.4%; Papp [5]: 9.8 ×10⁻⁶ cm/s; Retention_time: 3.9 min; half-life at 2 µM [2]: 7.9 min
COc1ccc2c(c1)O/C(=C\c1ccc(OCCCN(C)C)cc1Cl)C2=O	15.1 µM	34.1 µM	2.26	
Cn1c(=O)c2c(ncn2C)n(C)c1=O [CAFFEINE]				Retention_time [11]: 3.2 min
CCN(CC)C(=O)Oc1ccc2c(c1)O/C(=C\c1ccc(OCCN3CCCCC3)cc1)C2=O	0.652 µM	7.17 µM	11	remaining at 10 min, 2 µM [1]: 44.3%; Papp [5]: 16.1 ×10⁻⁶ cm/s; Retention_time: 4.2 min; half-life at 2 µM [2]: 8.5 min
CN(C)CCOc1ccc(/C=C2\Oc3cc(O)ccc3C2=O)cc1	5.52 µM	> 100 µM		
COc1cc(/C=C2\Oc3cc(OCCN(C)C)ccc3C2=O)cc(OC)c1OC	15.6 µM	66.4 µM	4.26	
COc1ccc2c(c1)O/C(=C\c1ccc(OCCN3CCCCC3)cc1)C2=O	0.348 µM	8.87 µM	25.5	remaining at 10 min, 2 µM [1]: 52.1%; Papp [5]: 20 ×10⁻⁶ cm/s; Retention_time: 4.5 min; half-life at 2 µM [2]: 10.9 min
